# Assay results: ChEMBL document CHEMBL1128739, “Structure-activity relationships in the 8-amino-6,7,8,9-tetrahydro-3H-benz[e]indole ring system. 2. Effects of 8-amino nitrogen substitution on serotonin receptor binding and pharmacology” (J Med Chem, 1995)
# Activity calls are given as the source filed them. The rule behind the calls is not given here.
# Experiments:
# [1] = target: T1, 5-hydroxytryptamine receptor 1B (Homo sapiens, UniProt P28222); experiment: In vitro binding affinity against cloned mammalian 5-hydroxytryptamine 1D receptor beta expressed in CHO cells, by using [3H]5-HT as radioligand; format: cell-based
# T1 sequence (P28222 whole entry): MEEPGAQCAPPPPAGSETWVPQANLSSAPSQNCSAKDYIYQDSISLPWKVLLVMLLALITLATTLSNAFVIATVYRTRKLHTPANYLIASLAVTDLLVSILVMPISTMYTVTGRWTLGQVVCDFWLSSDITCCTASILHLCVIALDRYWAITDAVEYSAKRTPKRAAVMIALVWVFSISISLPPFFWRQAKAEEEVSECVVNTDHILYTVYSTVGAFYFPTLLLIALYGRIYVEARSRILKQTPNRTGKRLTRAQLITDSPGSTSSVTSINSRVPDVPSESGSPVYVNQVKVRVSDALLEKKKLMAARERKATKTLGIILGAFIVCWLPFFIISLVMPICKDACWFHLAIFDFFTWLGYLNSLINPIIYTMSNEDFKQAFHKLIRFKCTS
# Outline: (§1)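 Membranes from CHO cells stably expressing the cloned receptor, made by mechanical disruption in ice-cold Tris/EDTA/EGTA pH 7.4 and differential centrifugation. [3H]serotonin at 1.7 nM in 50 mM Tris, 5 mM MgCl2, 0.1% ascorbic acid, pH 7.4. 11 drug concentrations in duplicate, 1 h at room temperature protected from light, then filtration. Excess serotonin defines nonspecific binding. One-site IC50 fit, Ki by Cheng-Prusoff.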
# [2] = target: 5-hydroxytryptamine receptor 1D (Homo sapiens, UniProt P28221); experiment: In vitro binding affinity against cloned mammalian 5-hydroxytryptamine 1D receptor alpha expressed in CHO cells, by using [3H]5-HT as radioligand; format: cell-based
# Sequence of 5-hydroxytryptamine receptor 1D (P28221 whole entry): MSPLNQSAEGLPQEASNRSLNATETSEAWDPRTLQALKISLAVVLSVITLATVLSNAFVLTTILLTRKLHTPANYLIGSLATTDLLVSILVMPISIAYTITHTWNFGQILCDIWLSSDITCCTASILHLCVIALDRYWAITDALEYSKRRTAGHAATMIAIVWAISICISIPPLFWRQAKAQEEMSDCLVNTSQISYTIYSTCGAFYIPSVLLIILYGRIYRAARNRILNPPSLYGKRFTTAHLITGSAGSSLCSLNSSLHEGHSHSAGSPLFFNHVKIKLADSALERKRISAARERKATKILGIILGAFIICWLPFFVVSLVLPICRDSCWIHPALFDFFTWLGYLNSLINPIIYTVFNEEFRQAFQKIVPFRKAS
# Outline: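 Competition binding on CHO-cell membranes (20-60 μg protein) in 50 mM Tris, 5 mM MgCl2, 0.1% ascorbic acid, pH 7.4. Nonspecific binding defined with excess serotonin. 11 drug concentrations, each in duplicate. Incubated 1 h at room temperature, protected from light, then filtered and scintillation counted. IC50 taken from a one-site fit; Ki by Cheng-Prusoff.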
# D(2) dopamine receptor [3] = target: T2, D(2) dopamine receptor (Rattus norvegicus, UniProt P61169); experiment: In vitro binding affinity against cloned mammalian Dopamine receptor D2 expressed in CHO cells using [3H]U-86170 as radioligand; format: cell-based; conditions: read-out: Ki
# T2 sequence (P61169 whole entry): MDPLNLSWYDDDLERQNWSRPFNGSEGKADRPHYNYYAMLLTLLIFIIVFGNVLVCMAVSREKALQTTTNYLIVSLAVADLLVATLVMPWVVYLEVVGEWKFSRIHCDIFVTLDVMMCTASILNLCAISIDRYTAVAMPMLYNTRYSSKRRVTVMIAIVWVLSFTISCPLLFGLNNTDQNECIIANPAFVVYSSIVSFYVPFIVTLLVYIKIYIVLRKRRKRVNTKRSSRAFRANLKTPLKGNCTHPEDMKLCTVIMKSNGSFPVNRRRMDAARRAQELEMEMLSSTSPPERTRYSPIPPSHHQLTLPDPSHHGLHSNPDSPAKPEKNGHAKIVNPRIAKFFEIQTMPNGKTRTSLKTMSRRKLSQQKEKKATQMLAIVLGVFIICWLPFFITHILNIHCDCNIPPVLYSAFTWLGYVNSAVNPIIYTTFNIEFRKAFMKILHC
# Outline: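 Membranes from CHO cells (20-60 μg protein) in 20 mM HEPES, 10 mM MgSO4, pH 7.4. Nonspecific binding defined with excess haloperidol. 11 concentrations, each in duplicate. Incubated 1 h at room temperature, then filtered and counted. IC50 from a one-site competition fit, converted to Ki by Cheng-Prusoff.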
# D(3) dopamine receptor = D(3) dopamine receptor (Rattus norvegicus, UniProt P19020); experiment: In vitro binding affinity against cloned mammalian Dopamine receptor D3 expressed in CHO cells by, using [3H]-spiperone as radioligand; format: cell-based; conditions: read-out: Ki
# Sequence of D(3) dopamine receptor (P19020 whole entry): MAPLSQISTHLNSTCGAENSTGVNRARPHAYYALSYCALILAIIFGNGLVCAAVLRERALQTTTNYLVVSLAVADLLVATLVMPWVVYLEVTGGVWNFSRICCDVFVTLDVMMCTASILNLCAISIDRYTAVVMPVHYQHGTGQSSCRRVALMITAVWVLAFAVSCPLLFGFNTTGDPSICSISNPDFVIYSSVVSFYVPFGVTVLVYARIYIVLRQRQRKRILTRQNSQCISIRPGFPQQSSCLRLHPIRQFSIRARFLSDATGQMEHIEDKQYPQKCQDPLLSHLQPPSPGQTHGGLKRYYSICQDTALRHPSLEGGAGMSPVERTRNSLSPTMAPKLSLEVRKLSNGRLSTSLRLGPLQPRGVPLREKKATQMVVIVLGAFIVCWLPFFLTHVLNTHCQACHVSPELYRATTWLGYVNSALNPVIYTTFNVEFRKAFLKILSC
# Rattus norvegicus [4] = experiment: The compound was tested in vivo for biochemical effect against the changes in different brain area levels of DOPA in reserpinized rat limbic system at dose 25 uM/kg; Inactive; format: functional, organism-based
# Rattus norvegicus [5] = experiment: The compound was tested in vivo for biochemical effect against the changes in different brain area levels of 5-HTP in reserpinized rat corpus striatum at dose 25 uM/kg; Inactive; format: functional, organism-based
# Rattus norvegicus [6] = experiment: The compound was tested in vivo for biochemical effect against the changes in different brain area levels of DOPA in reserpinized rat corpus striatum at dose 25 uM/kg; Inactive; format: functional, organism-based
# Rattus norvegicus [7] = experiment: The compound was tested in vivo for biochemical effect against the changes in different brain area levels of 5-HTP in reserpinized rat limbic system at dose 25 uM/kg; Inactive; format: functional, organism-based
# Rattus norvegicus [8] = experiment: The compound was tested in vivo for biochemical effect against the changes in different brain area levels of 5-HTP in reserpinized rat hemispheres (mainly cortex)at dose 25 uM/kg; Inactive; format: functional, organism-based
# Rattus norvegicus [9] = experiment: The compound was tested in vivo for biochemical effect against the changes in different brain area levels of DOPA in reserpinized rat hemispheres (mainly cortex)at does 25 uM/kg; Inactive; format: functional, organism-based
# D(2) dopamine receptor [10] = target: T2, D(2) dopamine receptor; experiment: Binding affinity rat Dopamine receptor D2 expressed in CHO-K1 cells by [3H]U-86170 displacement.; format: cell-based
# Rattus norvegicus [11] = experiment: In vivo changes in different brain area levels of 5-HTP in reserpinized rat corpus striatum.; format: functional
# Outline: (§2)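 Male Sprague-Dawley rats (200-300 g) pretreated with reserpine 5 mg/kg sc 18 h before. Injection volume 5 mL/kg at neutral pH. Brain-region 5-HTP measured by HPLC with electrochemical detection. Dose-response curves used four to six doses, n = 4.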
# Rattus norvegicus [12] = experiment: The compound was tested in vivo for biochemical effect against the changes in different brain area levels of DOPA in reserpinized rat corpus striatum; format: functional
# Outline: (§3)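 Male Sprague-Dawley rats (200-300 g) pretreated with reserpine 5 mg/kg sc 18 h before. Injection volume 5 mL/kg, test solutions at neutral pH. DOPA and 5-HTP in limbic system, striatum and hemispheres measured by HPLC with electrochemical detection. Dose-response curves from four to six dose levels (n = 4) per brain area.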
# Rattus norvegicus [13] = experiment: In vivo changes in different brain area levels of 5-HTP in reserpinized rat limbic system.; format: functional; outline: as §2
# Rattus norvegicus [14] = experiment: The compound was tested in vivo for biochemical effect against the changes in different brain area levels of DOPA in reserpinized rat limbic system; format: functional
# Outline: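 Rats (male Sprague-Dawley, 200-300 g) received reserpine 5 mg/kg sc 18 h before. Injections 5 mL/kg at neutral pH. DOPA accumulation measured by HPLC with electrochemical detection as an index of DA or NE synthesis rate. Four to six dose levels, n = 4. ED50 from a sigmoidal fit.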
# Rattus norvegicus [15] = experiment: In vivo for biochemical effect against brain area levels of 5-HTP in reserpinized rat hemispheres (mainly cortex).; format: functional; outline: as §3
# Rattus norvegicus [16] = experiment: The compound was tested in vivo for biochemical effect against the changes in different brain area levels of DOPA in reserpinized rat hemispheres (mainly cortex)at dose 50 uM/kg; inactive; format: functional, organism-based
# Rattus norvegicus [17] = experiment: The compound was tested in vivo for biochemical effect against the changes in different brain area levels of DOPA in reserpinized rat limbic system at dose 50 uM/kg; inactive; format: functional, organism-based
# Rattus norvegicus [18] = experiment: The compound was tested in vivo for biochemical effect against the changes in different brain area levels of DOPA in reserpinized rat corpus striatum at dose 50 uM/kg; inactive; format: functional, organism-based
# Rattus norvegicus [19] = experiment: The compound was tested in vivo for biochemical effect against the changes in different brain area levels of 5-HTP in reserpinized rat hemispheres (mainly cortex)at dose 3.1 uM/kg; inactive; format: functional, organism-based
# Rattus norvegicus [20] = experiment: The compound was tested in vivo for biochemical effect against the changes in different brain area levels of DOPA in reserpinized rat hemispheres (mainly cortex)at dose 3.1 uM/kg; inactive; format: functional, organism-based
# Rattus norvegicus [21] = experiment: The compound was tested in vivo for biochemical effect against the changes in different brain area levels of DOPA in reserpinized rat limbic system at dose 3.1 uM/kg; Inactive; format: functional, organism-based; outline: as §3
# Rattus norvegicus [22] = experiment: The compound was tested in vivo for biochemical effect against the changes in different brain area levels of 5-HTP in reserpinized rat corpus striatum at dose 3.1 uM/kg; Inactive; format: functional, organism-based
# Rattus norvegicus [23] = experiment: The compound was tested in vivo for biochemical effect against the changes in different brain area levels of DOPA in reserpinized rat corpus striatum at dose 3.1 uM/kg; Inactive; format: functional, organism-based; outline: as §3
# Rattus norvegicus [24] = experiment: The compound was tested in vivo for biochemical effect against the changes in different brain area levels of 5-HTP in reserpinized rat hemispheres (mainly cortex)at dose 3.1 uM/kg; Inactive; format: functional, organism-based
# Rattus norvegicus [25] = experiment: The compound was tested in vivo for biochemical effect against the changes in different brain area levels of DOPA in reserpinized rat hemispheres (mainly cortex)at dose 3.1 uM/kg; Inactive; format: functional, organism-based; outline: as §3
# Rattus norvegicus [26] = experiment: The compound was tested in vivo for biochemical effect against the changes in different brain area levels of 5-HTP in reserpinized rat limbic system at dose 3.1 uM/kg; Inactive; format: functional, organism-based
# Rattus norvegicus [27] = experiment: The compound was tested in vivo for biochemical effect against the changes in different brain area levels of DOPA in reserpinized rat limbic system at dose 12.5 umol/kg; Partial effect; format: functional, organism-based
# Rattus norvegicus [28] = experiment: The compound was tested in vivo for biochemical effect against the changes in different brain area levels of DOPA in reserpinized rat corpus striatum at dose 12.5 umol/kg; Partial effect; format: functional, organism-based
# Rattus norvegicus [29] = experiment: The compound was tested in vivo for biochemical effect against the changes in different brain area levels of DOPA in reserpinized rat hemispheres (mainly cortex)at doest 12.5 umol/kg; Inactive; format: functional, organism-based
# Rattus norvegicus [30] = experiment: The compound was tested in vivo for biochemical effect against the changes in different brain area levels of DOPA in reserpinized rat limbic system at does 12.5 uM/kg; Partial effect; format: functional, organism-based; outline: as §3
# Rattus norvegicus [31] = experiment: The compound was tested in vivo for biochemical effect against the changes in different brain area levels of DOPA in reserpinized rat corpus striatum at dose 12.5 uM/kg; Partial effect; format: functional, organism-based; outline: as §3
# Rattus norvegicus [32] = experiment: The compound was tested in vivo for biochemical effect against the changes in different brain area levels of DOPA in reserpinized rat hemispheres (mainly cortex)at does 12.5 uM/kg; Inactive; format: functional, organism-based; outline: as §3
# [33] = target: T1, 5-hydroxytryptamine receptor 1B; experiment: The compound was tested in vitro for binding affinity against cloned mammalian 5-hydroxytryptamine 1D receptor beta expressed in CHO cells, by using [3H]5-HT as radioligand; format: cell-based; design: concentration or dose not given beside the values; conditions: concentration not given here; outline: as §1
# [34] = target: D(3) dopamine receptor (Rattus norvegicus) (UniProt P19020); experiment: The compound was tested in vitro for binding affinity against cloned mammalian Dopamine receptor D3 expressed in CHO cells by, using [3H]spiperone as radioligand; inactive at 10E-6 M; format: cell-based
# Sequence of D(3) dopamine receptor (Rattus norvegicus) (P19020 whole entry): as above
# Rattus norvegicus [35] = experiment: The compound was tested in vivo for biochemical effect against the changes in different brain area levels of DOPA in reserpinized rat hemispheres (mainly cortex); inactive at dose 50 uM/kg; Inactive; format: functional, organism-based
compound,measurement,setting,value
CCCN(CCCCN1C(=O)CC(C)(C)CC1=O)[C@H]1CCc2ccc3[nH]cc(C=O)c3c2C1,Ki,[1],1620 nM
same,Ki,[2],250 nM
same,Ki,D(2) dopamine receptor [3],859 nM
same,Ki,D(3) dopamine receptor,1270 nM
same,ED50,Rattus norvegicus [4],inactive
same,ED50,Rattus norvegicus [5],inactive
same,ED50,Rattus norvegicus [6],inactive
same,ED50,Rattus norvegicus [7],inactive
same,ED50,Rattus norvegicus [8],inactive
same,ED50,Rattus norvegicus [9],inactive
CCCN(Cc1ccccc1)C1CCc2ccc3[nH]ccc3c2C1 (stereo unspecified),Ki,[1],4610 nM
same,Ki,[2],192 nM
same,Ki,D(2) dopamine receptor [10],22 nM
same,Ki,D(3) dopamine receptor,43 nM
same,ED50,Rattus norvegicus [11],6.87 µmol/kg
same,ED50,Rattus norvegicus [12],8.77 µmol/kg
same,ED50,Rattus norvegicus [13],7.58 µmol/kg
same,ED50,Rattus norvegicus [14],8.1 µmol/kg
same,ED50,Rattus norvegicus [15],6.72 µmol/kg
same,ED50,Rattus norvegicus [16],inactive
c1ccc(CCCNCC2CCc3ccc4[nH]ccc4c3C2)cc1 (stereo unspecified),Ki,[1],228 nM
same,Ki,[2],63 nM
same,Ki,D(2) dopamine receptor [10],32 nM
same,Ki,D(3) dopamine receptor,199 nM
same,ED50,Rattus norvegicus [17],inactive
same,ED50,Rattus norvegicus [11],34 µmol/kg
same,ED50,Rattus norvegicus [18],inactive
same,ED50,Rattus norvegicus [19],inactive
same,ED50,Rattus norvegicus [20],inactive
CCCN(Cc1ccccc1)C1CCc2ccc3[nH]cc(C=O)c3c2C1 (stereo unspecified),Ki,[1],992 nM
same,Ki,[2],33 nM
same,Ki,D(2) dopamine receptor [3],90 nM
same,Ki,D(3) dopamine receptor,115 nM
same,ED50,Rattus norvegicus [21],inactive
same,ED50,Rattus norvegicus [22],inactive
same,ED50,Rattus norvegicus [23],inactive
same,ED50,Rattus norvegicus [24],inactive
same,ED50,Rattus norvegicus [25],inactive
same,ED50,Rattus norvegicus [26],inactive
CCCN(CCCc1ccccc1)[C@@H]1CCc2ccc3[nH]cc(C=O)c3c2C1,Ki,[1],14 nM
same,Ki,[2],0.9 nM
same,Ki,D(2) dopamine receptor [3],5.8 nM
same,Ki,D(3) dopamine receptor,19 nM
same,ED50,Rattus norvegicus [27],Weak activity
same,ED50,Rattus norvegicus [11],0.43 µmol/kg
same,ED50,Rattus norvegicus [28],Weak activity
same,ED50,Rattus norvegicus [29],inactive
same,ED50,Rattus norvegicus [15],0.75 µmol/kg
CCCN(CCC)[C@H]1CCc2ccc3[nH]cc(C=O)c3c2C1,ED50,Rattus norvegicus [30],Weak activity
same,ED50,Rattus norvegicus [31],Weak activity
same,ED50,Rattus norvegicus [32],inactive
c1cc2c3c(ccc2[nH]1)CCC(N1CCCC1)C3 (stereo unspecified),Ki,[2],77 nM
same,inhibition,[33],< 45%
same,Ki,D(2) dopamine receptor [10],94 nM
same,inhibition,[34],< 45%
same,ED50,Rattus norvegicus [11],0.066 µmol/kg
same,ED50,Rattus norvegicus [12],3.26 µmol/kg
same,ED50,Rattus norvegicus [13],0.092 µmol/kg
same,ED50,Rattus norvegicus [14],1.57 µmol/kg
same,ED50,Rattus norvegicus [15],0.051 µmol/kg
same,ED50,Rattus norvegicus [35],inactive
